Assay outcomes deposited in PubChem BioAssay by The Scripps Research Institute Molecular Screening Center.
CHRM1 agonist – agonists of human M1 muscarinic receptor. P11229. CHO-K1 hM1, Fluo-8 calcium fluorescence, agonist mode; 0% DMSO, 100% acetylcholine EC100. activation, % at 3 µM. actives 0.33% (n = 360,000). AID 588814;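 active = activation above the run's mean compound activation plus 3 SD, cut at about 16% in these data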;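 also: peak over basal fluorescence ratio within a 140 s kinetic read after compound addition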
Target sequence (P11229 whole entry, looked up): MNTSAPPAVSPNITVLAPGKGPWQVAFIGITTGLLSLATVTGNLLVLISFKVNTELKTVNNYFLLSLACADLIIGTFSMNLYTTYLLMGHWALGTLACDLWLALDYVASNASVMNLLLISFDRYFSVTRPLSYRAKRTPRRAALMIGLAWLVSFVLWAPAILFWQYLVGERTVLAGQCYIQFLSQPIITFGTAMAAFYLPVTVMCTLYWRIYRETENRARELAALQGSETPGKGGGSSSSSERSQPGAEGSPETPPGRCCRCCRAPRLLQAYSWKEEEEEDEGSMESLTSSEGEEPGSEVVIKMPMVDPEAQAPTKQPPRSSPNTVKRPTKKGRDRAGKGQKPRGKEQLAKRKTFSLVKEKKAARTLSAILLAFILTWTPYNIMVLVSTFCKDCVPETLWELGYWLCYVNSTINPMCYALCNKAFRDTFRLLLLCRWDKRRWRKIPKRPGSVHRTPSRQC
M5 PAM – potentiates acetylcholine response at human M5 receptor | P08912 | CHO-K1 hM5, Fluo-8 calcium, ACh EC20 PAM; 0% = ACh EC20, 100% = ACh EC100 | activation, % at 3 µM | actives 0.3% (n = 360,000);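 active = activation above the run cutoff, the mean activation of all test compounds plus 3 SD, cut at about 18% in these data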
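Assay system: CHO-K1 hM5 cells / Incubation: Fluo-8 loading 80 min at 37 °C plus 30 min room temperature / Technique: Fluo-8 calcium dye fluorescence, kinetic read / Repeats: single replicate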
CHRM5 agonist – agonists of human muscarinic M5 receptor (CHRM5); P08912; CHO-K1 hM5 cells, Fluo-8 calcium fluorescence; 0% DMSO wells, 100% maximal acetylcholine response; activation, % at 3 µM; actives 0.19% (n = 360,000); AID 624037;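 active = activation above the run's mean over test compounds plus 3 SD, cut at about 23% in these data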;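 also: signal is peak over basal fluorescence ratio across the kinetic read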
CHRM5 antagonist – CHRM5 antagonism in calcium assay; inhibition, % at 3 µM; P08912; actives 0.59% (n = 360,000); CHO-hM5 cells, Fluo-8 calcium fluorescence, ACh EC80;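 active = inhibition above a per-plate cutoff, the mean of that plate's test compounds plus 3 SD, cut at about 27% in these data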;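 also: 0% = acetylcholine EC80 with DMSO and 100% = DMSO without agonist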
M1 antag – blocks human M1 muscarinic receptor. P11229. CHO-K1 hM1, Fluo-8 calcium fluorescence, ACh EC80 antagonist. inhibition, % at 3 µM. actives 1.3% (n = 360,000);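 active = percent inhibition above its own plate's cutoff, namely the mean of that plate's compound wells plus 3 SD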;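 also: peak over basal fluorescence ratio during 140 s after agonist addition; 0% = ACh EC80 plus DMSO and 100% = DMSO alone without agonist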
M1 PAM – potentiates human M1 receptor response to acetylcholine; CHO-K1 hM1, Fluo-8 calcium fluorescence, ACh EC20; 0% = ACh EC20, 100% = maximal ACh; actives 0.088% (n = 360,000); activation, % at 3 µM; in the data active = activation above about 19%, passing the limit was not always enough
The depositor's hits bear a star; x = no result given; ! = not active in a repeat. Shown are actives, neighbours in structure and some others; about 2% of the full set was active somewhere.

SMILES | CHRM1 agonist | M5 PAM | CHRM5 agonist | CHRM5 antagonist | M1 antag | M1 PAM
Cc1nn(C2CCS(=O)(=O)C2)c2nc(C3CC3)cc(C(=O)Nc3cccc(C#N)c3)c12 (stereo not given) | -3 | -4 | 0 | 5 | -3 | -1
CCN1C(=O)N[C@@H](c2cccc(F)c2)C(C(C)=O)=C1C | 4 | -5 | 2 | 8 | -24 | 31*
Cc1ccc(/C(CSc2nccn2-c2ncc(C(F)(F)F)cc2Cl)=N\O)cc1 | 2 | -5 | 2 | 0 | 10 | -2
C[C@H]1CN([C@@H](C)CO)C(=O)c2cc(-c3ccccc3F)cnc2O[C@@H]1CN(C)C(=O)NC1CCCCC1 | -6 | 5 | -1 | 1 | -12 | 0
OC(C#CCN1CCOCC1)(c1ccccc1)C1CC1 (stereo not given) | -3 | 2 | -4 | 0 | -11 | 9
CCOc1ccc(OCCC(=O)OCC(=O)Nc2ccc(C)c(S(=O)(=O)N3CCCCC3)c2)cc1 | 1 | -23 | 5 | 27* | 20 | -13
CCCCCCCCN1C(=O)[C@H](CC(=O)N2CCOCC2)C[C@@]2(C(=O)OC)CC(C)(C)CC=C12 | x | 2 | -2 | 2 | x | x
CCn1cc(C(=O)NCCCN2CCC(C)CC2)c(=O)c2cc(S(=O)(=O)N(C)C3CCCCC3)ccc21 | -6 | -6 | -11 | 10 | 38* | -16
O=C(N/N=C/c1ccc(OC2CSC2)cc1)c1ccccc1 | 32* | -6 | 2 | 7 | 0 | -1
CSCCC(NS(=O)(=O)c1ccc2c(c1)OCCO2)C(=O)N(C)Cc1ccc(F)cc1 (stereo not given) | -1 | -9 | 2 | 7 | 16 | -7
c1ccc(CNc2ncnc3c2cnn3Cc2ccccc2)cc1 | 14 | -10 | 28* | 8 | 19 | -14
CN(CCN(C)C(C)(C)C)C(=O)C(c1ccccc1)c1ccccc1 | -6 | -35 | -20 | 31* | 97* | -27
COc1cccc(-c2nc(CS(=O)(=O)CC(=O)NCCCc3ccccc3)c(C)o2)c1 | -3 | -7 | -4 | 2 | 40* | -21
Cc1noc(C)c1CN(C(=S)NC1CC2CCC1C2)c1ccccc1 (stereo not given) | -10 | 23* | -7 | -5 | 6 | -13
CN(Cc1nccs1)C(=O)c1ccc2nc(Cc3ccccc3F)oc2c1 | -1 | 3 | -1 | -2 | -1 | 5
CN(C)c1cccc(C(=O)NCc2ccc3c(c2)OCO3)c1 | 2 | -3 | -3 | 11 | 8 | 6
Cc1ccc(-c2cc(C(=O)Nc3cnn(C(C)C)c3)no2)cc1 | 0 | -14 | 26* | -2 | 16 | -3
C#CCOCCOCCOCCNc1nc(N2CCN(C(=O)CCCCCCCCCCNC(=O)[C@H]([C@@H](C)CC)n3cc(CCCCN=C(N)N)nn3)CC2)nc(N2CCN(C(=O)CCCCCCCCCCNC(=O)[C@H](CO)n3cc(CCCCCN)nn3)CC2)n1 | -11 | -10 | -7 | 23 | 20 | -26
CCOC(=O)CSc1nc2c(c(=O)[nH]1)C(C)(CC)Cc1ccccc1-2 (stereo not given) | -1 | -4 | -5 | 8 | -4 | 4
C#CCOCCOCCOCCNc1nc(N2CCN(C(=O)CCCCCCCCCCNC(=O)[C@@H](CCC(=O)O)n3cc(CCCCCN)nn3)CC2)nc(N2CCN(C(=O)CCCCCCCCCCNC(=O)[C@H]([C@@H](C)CC)n3cc(CCCCCN)nn3)CC2)n1 | 18* | 0 | 0 | -4 | 12 | -13
S=C(Nc1ccccc1Cl)N1CCN(Cc2ccccc2)CC1 | 1 | -1 | -1 | 8 | 3 | -1
COc1ccc(S(=O)(=O)N2CCOCC2)cc1NC(=O)CCCSc1ccccc1 | -3 | -4 | -1 | 4 | -13 | 8
CCN(C(=O)c1cnc(NC(C)C)cc1C(F)(F)F)c1ccc(Cl)cc1Cl | -7 | -11 | -2 | 10 | 4 | -3
COC(C#CCCN(C)C)(c1ccccc1)c1ccccc1 | -11 | -19 | -8 | 94* | 99* | -27
Cc1cc2oc(C(=O)NCc3ccccc3)cc(=O)c2cc1C | -7 | -22 | -8 | 97* | 81* | -31
SMILES | CHRM1 agonist | M5 PAM | CHRM5 agonist | CHRM5 antagonist | M1 antag | M1 PAM
CC1(C(=O)Nc2cccc3ncccc23)CCN1C(=O)Cc1ccc(-c2ccccc2)cc1 (stereo not given) | -2 | -12 | 3 | 13 | 19 | -14
COCCn1c(CN2CCN(c3ccccc3)CC2)nc2c1c(=O)n(C)c(=O)n2C | -5 | -2 | -1 | 4 | 33* | -13
CC(N)c1csc(Nc2ccc(S(C)(=O)=O)cc2)n1 (stereo not given) | -3 | -2 | 0 | 1 | 1 | -2
Nc1c(C(=O)NCc2ccc3c(c2)OCO3)nnn1CC(=O)Nc1ccc(Br)cc1 | -2 | 2 | 0 | 8 | 3 | 1
CC(C)CCNC(=O)Nc1ccc2c(c1)N(C)C(=O)CS2 | 0 | -9 | 1 | 4 | 33* | -11
CC(=O)c1ccc(OCC(=O)NCCC2=CCCCC2)cc1 | -6 | 3 | -7 | 2 | -19 | 24*
CCOc1ccc(NC(=NCc2ccc3c(c2)OCO3)SC2CC(=O)N(c3ccccc3)C2=O)cc1 (stereo not given) | -2 | 4 | -1 | -2 | -4 | 5
CCCc1cc(=O)[nH]c(SCC(=O)N(C)CC(=O)Nc2ccc(C)cc2)n1 | -4 | 23* | -3 | -4 | -13 | 6
CC(Oc1ccc(F)cc1)c1ccnc2nc(/N=C/N(C)C)nn12 (stereo not given) | -11 | -4 | -2 | -3 | 8 | -5
CC1(C(=O)NS(=O)(=O)c2ccccc2)CCN1C(=O)Cc1ccc(Cl)cc1Cl (stereo not given) | -1 | 1 | -1 | -3 | -5 | 3
CCCCC[C@@H](C)N1C[C@H](COCc2ccccc2)Oc2cc(N3CC[C@H](O)C3)ccc2S1(=O)=O | x | -4 | -2 | 7 | x | x
COC(=O)C1=C(N)Oc2cc(C)[nH]c(=O)c2C1c1ccncc1 (stereo not given) | -3 | 20* | 0 | -17 | -30 | 4
Cc1c(C(=O)N2CCN(c3ccccc3)CC2)sc2ncnc(N3CCN(c4ccccn4)CC3)c12 | -3 | -1 | -2 | 0 | -3 | 3
NS(=O)(=O)c1ccc(NC(=O)C2C3C=CC(C3)C2C(=O)O)cc1 (stereo not given) | -6 | 18* | 4 | -10 | -1 | 11
CC(C)(O)C#Cc1ccc([C@@H]2C[C@H]3CN(c4ccccc4)C(=O)[C@]34CCCN24)s1 | -10 | -8 | -8 | 4 | 42* | -26
O=C(CSCC(=O)N1CCCCC1)Nc1nc(-c2ccc(Cl)s2)cs1 | 0 | -20 | 5 | 18 | 31* | -8
CC1(C)OC(=O)CC1C(=O)NCc1ccccc1 (stereo not given) | -1 | 25* | -4 | 7 | 10 | -3
COCCN1C(=O)C(CC(=O)Nc2ccc(C(C)=O)cc2)SC1=Nc1ccccc1 (stereo not given) | 1 | -12 | -1 | 29*! | -7 | -1
